Bioassay records (PubChem)
Only some compounds are listed: those with a hit (about 2.7% of all), similar ones and a draw of the others.
MC4R barr agon: human MC4R agonism via beta-arrestin. hit rate 0.98% among 360,000. activation, % at 8.9 µM. U2OS MC4R beta-arrestin complementation, luminescence; percent of melanotan II response, DMSO zero. P32245. AID 540308;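 active = activation above a per-plate cutoff, the mean activation of sample wells on that plate plus 3 SD, cut at about 8% in these data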
Target sequence (P32245 whole entry, looked up): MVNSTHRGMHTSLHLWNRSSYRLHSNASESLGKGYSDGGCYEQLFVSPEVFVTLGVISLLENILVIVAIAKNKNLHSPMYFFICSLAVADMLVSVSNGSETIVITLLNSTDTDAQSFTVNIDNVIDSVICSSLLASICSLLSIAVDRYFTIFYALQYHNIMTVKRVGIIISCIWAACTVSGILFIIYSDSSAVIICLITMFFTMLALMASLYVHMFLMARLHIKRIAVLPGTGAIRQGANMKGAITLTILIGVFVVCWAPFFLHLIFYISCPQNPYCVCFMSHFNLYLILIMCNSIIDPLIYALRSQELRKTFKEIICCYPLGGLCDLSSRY
NR2E3 ag-1: activates human NR2E3 receptor. inhibition of corepressor binding, % at 3.98 µM. AID 602229. hit rate 0.35% among 360,000. Q9Y5X4. CHO-S Gal4-NCOR/VP16-NR2E3 two-hybrid, luciferase;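 active = inhibition above the mean of all tested compounds plus 3 SD, cut at about 70% in these data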;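 note: 0% = DMSO with NR2E3 transfected cells and 100% = cells lacking NR2E3 construct; higher means lower luciferase signal from less NR2E3 corepressor binding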
PG9 Ab binder: PG9 antibody binding by small molecule. hit rate 0.43% among 360,000. AID 624416. inhibition, % at 6.7 µM. TR-FRET gp120-PG9 antibody binding; in the data active = inhibition above about 8.5%
NR2E3 ag-2: agonists of human nuclear receptor NR2E3. Q9Y5X4. GST-NR2E3/biotin-RetCOR TR-FRET, 1536-well. inhibition of corepressor binding, % at 4.78 µM. hit rate 0.12% among 320,000. AID 2300;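 active = percent inhibition above the cutoff of mean plus 3 SD of all tested compounds, set per screening campaign, cut at about 20% in these data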;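 note: 0% = DMSO wells and 100% = biotin wells as full block of FRET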
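Test system: GST-NR2E3 and biotin-RetCOR proteins | Quantity: 1.35 nM GST-tagged NR2E3 final | Medium: Tris pH 7.5 | Also added: 7 nM biotin-RetCOR | Dosing: Compound at 4.8 µM, single dose | Timing: 5 h at 4 °C | Detection: Time-resolved FRET | Read-out basis: Percent inhibition | Benchmarks: Biotin wells as high control, 0.6% DMSO wells as low control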
NR1D1 modulator: Rev-erb alpha (human) modulation; Rev-erbα–FITC-DNA binding, fluorescence polarization, 90 min; AID 1259318; P20393; hit rate 0.79% among 370,000; activity, % at 10 µM;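 active = activity above about 14%, limit read from the data; passing the limit was not always enough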;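 note: 0% = DMSO wells with 35 nM protein and 100% = DMSO wells with 750 nM protein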
MC4R antag cAMP: antagonists of human melanocortin 4 receptor (MC4R); P32245; MC4R-expressing cells, MTII-stimulated cAMP, LANCE TR-FRET; inhibition, % at 6.5 µM; hit rate 0.48% among 360,000;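 active = inhibition above its plate's cutoff, the mean of tested wells on that plate plus 3 SD, cut at about 29% in these data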;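 note: 0% = Melanotan II alone and 100% = Melanotan II plus saturating MCL0020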
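Material: human MC4R-expressing U2OS cells. Probe or stimulus: Melanotan II challenge. Dosing: 6.5 µM single dose. Times: 30-min compound, 1-h challenge, 1-h detection, room temperature. Technique: TR-FRET with Eu-cAMP and labeled anti-cAMP, 671 nm. Replication: singlicate.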
MC4R barr ag: human MC4R beta-arrestin agonism confirmation | shares compounds with MC4R barr agon | U2OS MC4R beta-arrestin recruitment, luminescence; scaled DMSO 0%, Melanotan II 100% | activation, % at 8.9 µM | hit rate 31% among 2,400 | AID 602192;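 active = mean activation across replicates above the hit cutoff set in the earlier primary screen, cut at about 8% in these data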
MOR DOR agonist: OPRM1-OPRD1 heterodimer agonism counter-screen. shares compounds with MC4R barr agon. U2OS PathHunter beta-arrestin, beta-gal luminescence; percent of deltorphin B response, DMSO zero. activation, % at 9.2 µM. hit rate 5.8% among 2,400. AID 602194;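 active = mean activation across replicates exceeds the hit threshold derived in the earlier primary screen, cut at about 18% in these data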;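 note: 100% = deltorphin B at 0.9 µM final and 0% = DMSO alone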
The depositor's hits bear a star; / = no result given.

SMILES	MC4R barr agon	NR2E3 ag-1	PG9 Ab binder	NR2E3 ag-2	NR1D1 modulator	MC4R antag cAMP	MC4R barr ag	MOR DOR agonist
CCN1CCN(Cc2ccc(NC(=O)c3ccc(C)c(NC(=O)C(=O)c4c[nH]c5ccccc45)c3)cc2C(F)(F)F)CC1	22*	27	-2	3	2	7	21*	10
Cc1ccc(NS(=O)(=O)c2cc(Br)cnc2N)c(Cl)c1	0	-11	1	2	1	8	/	/
Cc1cc(NC(=O)CSc2c3c(nc4ccccc24)CCC3)no1	1	-24	-2	0	5	5	/	/
CC[C@H](C)[C@@H](CNC)NC[C@@H](Cc1ccc(O)cc1)NCC(C)(C)C	0	-1	-2	0	0	9	/	/
CCOCC(=O)Nc1cc(Cl)c(OC)cc1OC	/	/	/	-2	/	/	/	/
CCN1C(=O)/C(=C2/Sc3ccc(OC)cc3N2C)SC1=Nc1ccc(OC)cc1	0	-61	-2	0	-2	1	/	/
CCOC(=O)c1c(C)[nH]c(C(=O)OCc2ccc([N+](=O)[O-])cc2)c1C	17*	27	1	4	6	1	4	4
Cc1ccc(S(=O)(=O)N/N=C/c2ccc(C(=O)O)cc2)cc1	0	-20	-1	0	8	-3	/	/
CCOC(=O)c1c(N)sc(C(O)(C(F)(F)F)C(F)(F)F)c1-c1ccc(F)cc1	11*	-17	1	0	-2	2	5	8
CCCCn1c(SCC(=O)c2ccc(OC)c(OC)c2)nc2cc(S(N)(=O)=O)ccc21	-2	8	-1	-1	13	5	/	/
O=C(NC1CCCCCC1)c1c(O)nc2sccn2c1=O	-2	-46	0	0	3	6	/	/
COCCn1c(=S)[nH]c2cc(C(=O)NCCCN3CCOCC3)ccc2c1=O	-2	-21	0	-1	1	4	/	/
O=C(NCCc1ccccc1)[C@@H]1CC=C[C@@H]2CCN(Cc3ccc(Cl)c(Cl)c3)C(=O)[C@@H]21	12*	13	-1	-2	-3	-3	9.3*	8
CC(=O)c1cccc(-c2cnc3c(NC=O)cc(-c4ccc(F)cc4)cn23)c1	14*	-21	-1	/	-2	5	15*	4
O=C(CNC(=S)NC(=O)c1cccc([N+](=O)[O-])c1)c1ccccc1	11*	-16	-3	0	8	5	-1	2
CCCOc1ccc(N2C(=O)CC(NNC(=O)c3ccc(COc4ccccc4)o3)C2=O)cc1 (centres undefined)	13*	-20	-3	1	0	21	5	7
COc1ccc(CC(N)c2csc(NC(=O)Nc3ccc(F)cc3)n2)cc1 (centres undefined)	0	20	2	/	-6	-5	/	/
CCCCCCCCCCCCCCCCn1cc[n+](C)c1	15*	51	-2	1	4	16	30*	8
Cc1nc(-c2cccnc2)sc1C(=O)N/N=C/c1ccccc1Cl	11*	-27	0	-2	-15	-7	-1	4
O=c1[nH]cnc2c1ncn2[C@@H]1O[C@H](CO)[C@@H](O)[C@H]1O	0	-8	-1	5	-4	9	/	/
CC1Sc2ccc(C(=O)OCc3ccccc3Cl)cc2NC1=O (centres undefined)	35*	-44	0	-2	-3	12	3	6
COc1cc(-c2nc(-c3ccccc3)c(-c3ccc(F)cc3)[nH]2)cc2c1OCO2	12*	-2	2	1	8	12	3	10
CCCC(=O)Nc1cc(C)c2c(=O)oc3ccccc3c2n1	-1	10	-1	3	-3	0	/	/
CCOC(=O)c1ccc(NC(=O)Nc2cc(C)on2)cc1	11*	-28	-1	-1	3	1	4	7
COc1ccc(CCNC(=O)c2ccc3c(c2)N(Cc2ccc(C)cc2)CCS3)cc1OC	-2	-31	/	1	/	7	/	/
